Activity, IC50 and Ratio data for nine compounds are collected here from ChEMBL document CHEMBL4732262, “Identification of two novel thiophene analogues as inducers of autophagy mediated cell death in breast cancer cells” (Bioorg Med Chem, 2021).

Activity calls are given as the source filed them. The rule behind the calls is not given here.

Assay [1] relates to MCF7. In words: Cytotoxicity against human MCF7 cells assessed as reduction in cell viability at 100 uM after 24 hrs by MTT assay. In kind it is functional, cell-based.
Assay [2] concerns MDA-MB-231. Kind of assay: Cytotoxicity against human MDA-MB-231 cells assessed as reduction in cell viability at 100 uM after 24 hrs by MTT assay. The assay is classed as functional, cell-based. (In general: Tetrazolium assays rely on reduction of a dye to a coloured formazan, in cell work by metabolically active cells.)
Assay [3] has as its system MCF7. Kind of assay: Cytotoxicity against human MCF7 cells assessed as reduction in cell viability after 24 hrs by MTT assay. In kind it is functional, cell-based. The conditions noted are these: MCF7, 24 h. In a few lines: (§1)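 Cells seeded ~5 × 10^3 per well in 96-well plates, exposed to 0–40 µM for 24 h. MTT added at 0.5 mg/ml for 3 h, formazan dissolved in DMSO, absorbance read at 540 nm. IC50 taken from plotted curves. Duplicate wells, two independent repeats. MCF7 grown in DMEM, MDA-MB-231 in RPMI, both with 10% FBS at 37 °C and 5% CO2.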

Assay [4] has as its system MDA-MB-231. In words: Cytotoxicity against human MDA-MB-231 cells assessed as reduction in cell viability after 24 hrs by MTT assay. In kind it is functional, cell-based. The conditions noted are these: MDA-MB-231, 24 h. The method in brief: as §1
Assay [5] deals with MCF7. Kind of assay: Induction of apoptosis in human MCF7 cells assessed as early apoptotic cells at 2.5 uM after 24 hrs by annexin V-FITC/Propidium iodide staining based flow cytometric analysis (reference value: 3.94%). In kind it is functional.
In assay [6] the test system is MCF7. In words: Induction of apoptosis in human MCF7 cells assessed as late apoptotic cells at 2.5 uM after 24 hrs by annexin V-FITC/Propidium iodide staining based flow cytometric analysis (reference value: 0.2%). In kind it is functional. Background: In flow cytometry, cells or beads pass a laser one at a time.
The subject of assay [7] is MCF7. In words: Induction of apoptosis in human MCF7 cells assessed as necrotic cells at 2.5 uM after 24 hrs by annexin V-FITC/Propidium iodide staining based flow cytometric analysis (reference value: 1.22%). In kind it is functional.
The test system of assay [8] is MDA-MB-231. In words: Induction of apoptosis in human MDA-MB-231 cells assessed as early apoptotic cells at 2.5 uM after 24 hrs by annexin V-FITC/Propidium iodide staining based flow cytometric analysis (reference value: 1.54%). In kind it is functional.
In assay [9] the test system is MDA-MB-231. In words: Induction of apoptosis in human MDA-MB-231 cells assessed as late apoptotic cells at 2.5 uM after 24 hrs by annexin V-FITC/Propidium iodide staining based flow cytometric analysis (reference value: 0.08%). The assay is classed as functional.
Assay [10] has as its system MDA-MB-231. In words: Induction of apoptosis in human MDA-MB-231 cells assessed as necrotic cells at 2.5 uM after 24 hrs by annexin V-FITC/Propidium iodide staining based flow cytometric analysis (reference value: 0.65%). In kind it is functional.
Assay [11] relates to MCF7. In words: Induction of autophagy in human MCF7 cells assessed as LC3-2 to LC3-1 protein ratio at 2.5 uM after 24 hrs by Western blot analysis (reference value: 0.22 to 0.8). In kind it is functional. Background: In western blotting, separated proteins are transferred to a membrane and probed.
Assay [12] has as its system MCF7. In words: Induction of apoptosis in human MCF7 cells assessed as increase in cell death at 2.5 uM after 24 hrs by EtBr/AO staining based fluorescence microscopic method. The assay is classed as functional. The method in brief:
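~5 × 10^4 MCF7 cells on coverslips given 2.5 µM for 24 h, then PBS-washed and stained with 1:1 ethidium bromide/acridine orange (0.4 mg/ml each). Viewed by fluorescence microscopy, excitation 480 nm with a 515–530 nm barrier filter. Apoptotic, necrotic and viable cells scored from 200 cells per sample.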

Another assay deals with MCF7 (Homo sapiens). Kind of assay: Induction of apoptosis in human MCF7 cells assessed as increase in cell death at 2.5 uM after 24 hrs by EtBr/AO staining based fluorescence microscopic method.
Assay [13] deals with MCF7. In words: Induction of apoptotic in human MCF7 cells assessed as increase in Bim protein expression at 2.5 uM after 24 hrs by Western blot analysis. The assay is classed as functional, cell-based. The method in brief:
(§2)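 MCF7 or MDA-MB-231 cells given 2.5 µM or DMSO for 24 h, then lysed in RIPA buffer. Immunoblots probed overnight at 4 °C, followed by infrared-labelled secondary antibody for 1 h at 37 °C. Bands imaged and quantified densitometrically, with GAPDH as loading control. Representative of two independent experiments.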

Assay [14] deals with MCF7. In words: Induction of autophagy in human MCF7 cells assessed as increase in Beclin1 protein expression at 2.5 uM after 24 hrs by Western blot analysis. The assay is classed as functional, cell-based. The method in brief:
as §2

Assay [15] has as its system MCF7. Kind of assay: Induction of autophagy in human MCF7 cells assessed as increase in LC3-2 to LC3-1 protein ratio at 2.5 uM after 24 hrs by Western blot analysis. The assay is classed as functional, cell-based. In a few lines: (§3)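 MCF7 cells (~5 × 10^6) left untreated (DMSO control) or exposed to 2.5 µM compound for 24 h. Lysed in RIPA buffer, probed overnight at 4 °C, then given infrared-tagged secondary antibodies for 1 h at 37 °C and imaged by infrared scanning. LC3-II/I ratio and p62 taken by densitometry with GAPDH as loading control. Two independent experiments.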

In assay [16] the test system is MCF7. Kind of assay: Induction of autophagy in human MCF7 cells assessed as increase in p62 degradation at 2.5 uM after 24 hrs by Western blot analysis. The assay is classed as functional, cell-based. The method in brief:
as §3

The test system of assay [17] is MCF7. In words: Induction of autophagy in human MCF7 cells expressing GFP tagged LC3-2 assessed as increase in […] puncta formation at 2.5 uM after 24 hrs by confocal microscopic analysis. In kind it is functional, cell-based. In a few lines: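 MCF7 cells (~1 × 10^6) at 70% confluency on glass-bottom dishes were transiently transfected with GFP-LC3 (Lipofectamine 3000). 24 h later they received 2.5 µM compound or DMSO for another 24 h. Nuclei were stained with Hoechst 33342 and lysosomes with LysoTracker Red DND-99, then imaged by live-cell confocal microscopy. LC3 puncta were counted in at least 10 cells from 3 fields. Two independent experiments.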

Assay [18] concerns MCF7. Kind of assay: Induction of autophagy in human MCF7 cells assessed as increase in Bcl2L11 mRNA expression at 2.5 uM after 24 hrs by RT-PCR analysis. In kind it is functional, cell-based. In a few lines:
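MCF7 cells given 2.5 µM or DMSO for 24 h. Total RNA extracted with TRIzol and reverse-transcribed, then SYBR Green qPCR across 34 autophagy-regulatory genes (95 °C 10 min; 40 cycles of 95 °C 15 s and 60 °C 1 min). Relative expression by 2^-ΔΔCt against housekeeping genes and DMSO control, shown as log2. Two independent experiments.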

As for `CCN(CC)CCCC(C)Nc1ccnc2cc(Cl)ccc12` (centres undefined), the result with MCF7 [1] and in the assay on MDA-MB-231 [2] was Active.
As usually defined, the IC50 is the concentration that gives 50% inhibition. `Cc1coc2c1C(=O)C(=O)c1c-2ccc2c(C)cccc12` [TANSHINONE I]: the IC50 in the assay with MCF7 [3] was 7.93 µM; with MDA-MB-231 [4], 7.96 µM. Moreover, the Activity in the assay on MCF7 [5] came out at 14.3%; in the assay with MCF7 [6], 0.91%; in the assay with MCF7 [7] it was 3.63%; in the assay on MDA-MB-231 [8] it was 1.44%; with MDA-MB-231 [9], 0.18%; in the assay with MDA-MB-231 [10], 3.56%. The Ratio with MCF7 [11] came to 0.61.
As to `Cc1cc2c3c(ccc2s1)C(=O)C(=O)c1ccsc1-3`, the IC50 with MCF7 [3] was found to be 17.5 µM; in the assay with MDA-MB-231 [4], 23.4 µM.
Consider `Cc1coc2c1C(=O)C(=O)c1c-2ccc2c1CCCC2(C)C` [TANSHINONE IIA], for which the IC50 with MCF7 [3] worked out at 7.79 µM; in the assay on MDA-MB-231 [4] it was 7.7 µM. Also, the Activity is 2.9% in the assay with MCF7 [5]; 0.31% in the assay on MCF7 [6]; 5.27% with MCF7 [7]; 9.23% with MDA-MB-231 [8]; 0.34% with MDA-MB-231 [9]; 2.11% with MDA-MB-231 [10]. The result in the assay with MCF7 [12] and in the assay with MCF7 (Homo sapiens) was Active. In addition, the Ratio in the assay with MCF7 [11] is listed as 1.46.
As to `O=C1C(=O)c2c(ccc3ccccc23)-c2ccoc21`, the IC50 amounted to 14.4 µM with MCF7 [3] and 20.9 µM in the assay with MDA-MB-231 [4].
Take `COc1ccc2ccc3c(c2c1)-c1ccsc1C(=O)C3=O`: the IC50 in the assay on MCF7 [3] is 8.02 µM; in the assay with MDA-MB-231 [4] it was 6 µM. The Activity with MCF7 [5] came to 4.39%; with MCF7 [6] it was 0.55%; in the assay on MCF7 [7] it was 1.85%; in the assay on MDA-MB-231 [8], 1.8%; in the assay on MDA-MB-231 [9] it was 0.13%; in the assay with MDA-MB-231 [10], 1.19%. Further, the outcome in the assay on MCF7 [12], in the assay with MCF7 [13], in the assay with MCF7 [15], in the assay on MCF7 [16], in the assay on MCF7 [17] and in the assay on MCF7 [18] was Active. The result in the assay on MCF7 (Homo sapiens) was Active. In the assay with MCF7 [14], the outcome was inactive. Besides, the Ratio in the assay with MCF7 [11] is 11.1.
With `O=C1C(=O)c2ccc3ccccc3c2-c2sccc21`, the IC50 with MCF7 [3] is 12.8 µM; in the assay on MDA-MB-231 [4], 15.6 µM.
On to `O=C1C(=O)c2occc2-c2c1ccc1ccccc21`, for which the IC50 is 15.8 µM in the assay on MCF7 [3] and 17.4 µM with MDA-MB-231 [4].
The corresponding values for `Cc1cc2c3c(ccc2s1)C(=O)C(=O)c1sccc1-3` are 14.6 µM and 20.6 µM.
